Activity calls are given as the source filed them. No cut-off for these calls is given here.

The subject of one assay is PC-3. In words: Cytotoxicity against human PC-3 cells assessed as reduction in cell viability measured after 5 days by Cell-Titer glo assay. In kind it is functional, cell-based. The note with it: PC-3, 120 h.
The target of assay [1] is Bromodomain-containing protein 3 (Homo sapiens, UniProt Q15059). In words: Induction of BRD3 degradation in human MDA-MB-231 cells assessed as decrease in BET half life at 50 ug/ml incubated for 8 hrs by immunoblotting analysis. In kind it is cell-based. The note with it: dose 50.0 µg/ml. Summed up: (§1)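 MDA-MB-231 time-course. Cells given 50 µg/mL cycloheximide plus DMSO, or 50 µg/mL cycloheximide plus 10 µM compound. RIPA lysates immunoblotted for BRD2, BRD3 and BRD4 with GAPDH as control.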

Assay [2] deals with Bromodomain-containing protein 4 (Homo sapiens, UniProt O60885). In words: Induction of BRD4 degradation in human MDA-MB-231 cells assessed as decrease in BET half life at 50 ug/ml incubated for 8 hrs by immunoblotting analysis. In kind it is cell-based. The conditions noted are these: dose 50.0 µg/ml. Summed up:
as §1
(Immunoblotting shows a protein as a band on a membrane.)

Assay [3] addresses Bromodomain-containing protein 2 (Homo sapiens, UniProt P25440). In words: Induction of BRD2 degradation in human MDA-MB-231 cells assessed as decrease in BET half life at 50 ug/ml incubated for 8 hrs by immunoblotting analysis. In kind it is cell-based. The note with it: dose 50.0 µg/ml. In a few lines:
as §1

Sequence of Bromodomain-containing protein 3 (Q15059 2-726 limits assumed): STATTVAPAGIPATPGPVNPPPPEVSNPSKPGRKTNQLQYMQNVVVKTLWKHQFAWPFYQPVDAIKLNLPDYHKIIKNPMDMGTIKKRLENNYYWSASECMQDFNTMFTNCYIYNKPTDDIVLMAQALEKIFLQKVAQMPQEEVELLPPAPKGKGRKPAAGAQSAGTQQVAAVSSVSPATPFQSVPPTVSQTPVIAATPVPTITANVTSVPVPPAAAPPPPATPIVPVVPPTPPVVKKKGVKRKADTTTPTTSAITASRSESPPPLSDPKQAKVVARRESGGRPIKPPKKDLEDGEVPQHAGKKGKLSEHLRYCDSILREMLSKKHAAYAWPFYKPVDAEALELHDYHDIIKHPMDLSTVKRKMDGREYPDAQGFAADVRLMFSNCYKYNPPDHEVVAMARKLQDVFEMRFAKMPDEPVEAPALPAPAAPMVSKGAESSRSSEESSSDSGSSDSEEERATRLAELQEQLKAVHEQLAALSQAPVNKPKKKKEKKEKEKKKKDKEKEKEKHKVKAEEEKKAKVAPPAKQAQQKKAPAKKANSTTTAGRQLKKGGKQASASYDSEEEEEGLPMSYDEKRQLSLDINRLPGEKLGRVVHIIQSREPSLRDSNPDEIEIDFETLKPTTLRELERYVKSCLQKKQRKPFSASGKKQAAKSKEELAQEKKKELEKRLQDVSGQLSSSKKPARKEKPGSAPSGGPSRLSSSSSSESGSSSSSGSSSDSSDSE
Sequence of Bromodomain-containing protein 2 (P25440 whole entry, looked up): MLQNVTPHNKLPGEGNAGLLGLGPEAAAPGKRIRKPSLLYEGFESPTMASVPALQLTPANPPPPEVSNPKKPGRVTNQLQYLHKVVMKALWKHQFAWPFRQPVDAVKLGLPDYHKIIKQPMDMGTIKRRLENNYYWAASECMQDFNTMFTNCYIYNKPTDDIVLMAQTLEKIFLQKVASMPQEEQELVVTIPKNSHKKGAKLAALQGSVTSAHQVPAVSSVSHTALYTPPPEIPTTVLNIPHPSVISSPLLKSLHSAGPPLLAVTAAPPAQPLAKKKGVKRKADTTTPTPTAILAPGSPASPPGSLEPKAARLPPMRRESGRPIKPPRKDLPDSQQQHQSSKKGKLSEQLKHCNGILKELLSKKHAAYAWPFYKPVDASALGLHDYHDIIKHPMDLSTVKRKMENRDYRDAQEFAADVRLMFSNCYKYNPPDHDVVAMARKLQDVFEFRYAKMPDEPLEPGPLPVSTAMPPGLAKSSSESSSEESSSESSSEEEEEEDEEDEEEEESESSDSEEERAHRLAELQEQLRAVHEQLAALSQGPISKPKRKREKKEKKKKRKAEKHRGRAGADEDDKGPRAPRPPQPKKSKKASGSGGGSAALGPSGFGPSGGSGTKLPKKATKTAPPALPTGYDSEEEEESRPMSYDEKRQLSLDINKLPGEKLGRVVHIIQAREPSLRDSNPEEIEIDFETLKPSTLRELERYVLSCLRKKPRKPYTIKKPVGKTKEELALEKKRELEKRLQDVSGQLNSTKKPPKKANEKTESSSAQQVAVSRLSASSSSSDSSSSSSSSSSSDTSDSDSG

Regarding `Cc1sc2c(c1C)C(c1ccc(Cl)cc1)=N[C@@H](CC(=O)NCCCCNC(=O)COc1cccc3c1C(=O)N(C1CCC(=O)NC1=O)C3=O)c1nnc(C)n1-2` (some centres undefined), in the assay on PC-3, the EC50 (commonly the concentration at which the effect is half-maximal) was 50 nM.

Consider `C[C@@H]1C[C@@H]([C@H](O)CC2CC(=O)NC(=O)C2)C(=O)[C@@H](C)C1`, for which the result in assay [1], in assay [2] and in assay [3] was inactive.

The record behind these values is ChEMBL document CHEMBL5316292 (J Med Chem, 2023).
